Sampled rows, rich in hits. Any-hit rate of the full collection: about 3.1%.
PAFAH1B2 inh = inhibitors of human PAFAH1B2; P68402; inhibition, % at 3.39 µM; 1.2% of 340,000 active; recombinant PAFAH1B2, FP-rhodamine activity probe, fluorescence polarization;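 active = inhibition above the mean of all tested compounds plus 3 SD, cut at about 24% in these data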
PAFAH2 inh = PAFAH2 (human) inhibition | Q99487 | 0.99% of 340,000 active | inhibition, % at 3.39 µM | recombinant PAFAH2, FP-rhodamine activity probe, fluorescence polarization;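 active = inhibition above the mean over all tested compounds plus 3 SD, cut at about 30% in these data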;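 note: inhibitors block probe labeling of enzyme so polarization drops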
pPAFAH inh = pPAFAH (human) enzyme inhibition; Q13093; recombinant pPAFAH, FP-rhodamine probe fluorescence polarization; inhibition, % at 3.39 µM; 1.5% of 330,000 active;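 active = inhibition above the mean inhibition across the screen plus 3 SD, cut at about 25% in these data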;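 note: inhibitors block binding of the rhodamine activity-based probe so polarization drops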
PAFAH1B3 FP inh = inhibitors of human PAFAH1B3 | 0.28% of 340,000 active | recombinant PAFAH1B3, FP-rhodamine probe, fluorescence polarization | AID 492972 | Q15102 | inhibition, % at 3.39 µM;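 active = inhibition above the screen-wide average of all tested compounds plus 3 SD, cut at about 25% in these data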
Apaf1 inhib = blocks human Apaf-1 apoptosome activity | O14727 | inhibition, % at 20 µM | AID 489030 | 0.71% of 330,000 active | reconstituted apoptosome caspase-3 activity, DEVD-Rh110 fluorescence; active = inhibition of at least 40% at 20 µM
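Material: biochemical Apaf-1 apoptosome reconstitution. Medium: Hepes buffer, pH 7.5. Also added: cytochrome c activation, bis-DEVD rhodamine 110 substrate. Timing: 30 min compound preincubation, 50 min activation, room temperature. Measured by: rhodamine 110 fluorescence at Ex 480/Em 540 nm.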
Each line names hits and unclear results; the compound was inactive in the other large screens.

COc1ccc(CCN2CC(C(=O)NCCc3ccc(C)cc3)CC2=O)cc1OC (configuration not stated)	pPAFAH inh 29
O=C(CSc1nc(-c2ccccc2)cs1)NCCCN1CCCC1=O	none
C#CCOCCOCCOCCNc1nc(N2CCN(C(=O)CCCCCCCCCCNC(=O)[C@H](CO)n3cc(CCCSC)nn3)CC2)nc(N2CCN(C(=O)CCCCCCCCCCNC(=O)[C@H](CCCN=C(N)N)n3cc(C[C@@H](C)CC)nn3)CC2)n1	Apaf1 inhib 45
COc1cc(NC(=O)C(C)Oc2ccccc2)ccc1NC(=O)COc1ccccc1 (configuration not stated)	none
CCCCn1c(N)c(N(CC)C(=O)CCNC(=O)NC23CC4CC(CC(C4)C2)C3)c(=O)[nH]c1=O	none
Cc1ccc(C(=O)NCC(=O)OCC(=O)Nc2ccc(Cl)cc2C(F)(F)F)cc1C	none
O=C(N/N=C/c1ccc(O)cc1O)c1ccc(NC(=O)C2CCCCC2)cc1	PAFAH1B2 inh 33, PAFAH1B3 FP inh 37
COc1ccc(C2CC(c3cccc(Br)c3)=NN2c2ccc(S(N)(=O)=O)cc2)cc1 (configuration not stated)	pPAFAH inh 32
COc1ccc(C(=O)NNS(=O)(=O)c2ccccc2)cc1OC	none
COc1cc2[nH]c(C(=O)N(C)Cc3ccccc3)cc2c(OC)c1OC	none
Cc1cc(SCC(=O)OCC(=O)N2CCN(C(=O)c3ccco3)CC2)c(C)cc1Br	none
Cc1ccc(/C=C2/SC(=O)NC2=S)o1	PAFAH1B2 inh 26, PAFAH2 inh 60, PAFAH1B3 FP inh 45 (no result: pPAFAH inh)
COc1ccc(NC(=O)N(C)C[C@H]2Oc3ccc(NS(=O)(=O)c4ccc(F)cc4)cc3C(=O)N([C@H](C)CO)C[C@@H]2C)cc1	none
O=C(O)c1ccc(S(=O)(=O)N(Cc2ccc(F)cc2)C2CCCCC2)cc1	PAFAH1B2 inh 26
CCC(O)C1CCN(Cc2cn(Cc3ccccc3)nc2-c2cc3ccccc3o2)CC1 (configuration not stated)	pPAFAH inh 28
O=C(COC(=O)C12CC3CC(CC(Br)(C3)C1)C2)Nc1cccc(S(=O)(=O)N2CCOCC2)c1	PAFAH1B2 inh 31
CCN(CC)S(=O)(=O)c1cccc(C(=O)N/N=C/c2ccc(O)c(O)c2O)c1	pPAFAH inh 30.1 (no result: Apaf1 inhib)
C[C@H](NS(=O)(=O)OCC(Cl)(Cl)Cl)C1CC1c1ccccc1 (some centres not stated)	PAFAH1B2 inh 32, pPAFAH inh 26
COC(=O)CNC(c1ccccc1)c1cc(Br)ccc1NC(=O)CNC(=O)OCc1ccccc1 (configuration not stated)	pPAFAH inh 29.4
O=C(OCC(=O)N1CCc2ccccc21)c1ccc([N+](=O)[O-])o1	none
COc1ccc(Cl)cc1S(=O)(=O)Nc1ccc2c(c1)n(C)c(=O)n2C	none
COc1ccc(S(=O)(=O)N2CCc3ccccc32)cc1C(=O)NC1(C)CCS(=O)(=O)C1 (configuration not stated)	none
Cc1cccc(C(=O)Nc2nnc(S(=O)(=O)N(C)Cc3ccco3)s2)c1	none
Cc1nn(C2CCS(=O)(=O)C2)c(C)c1CN(C)C(=O)c1ccccc1 (configuration not stated)	none
CC(C)(C)NC(=O)C1CCN(S(=O)(=O)c2ccc(Br)cc2)CC1	PAFAH1B2 inh 29
Cc1ccc(CN2[C@@H](CC3CCCCC3)COCCS2(=O)=O)cc1	PAFAH1B2 inh 31
CCN(CC)S(=O)(=O)c1cccc(C(=O)OCC(=O)NCc2ccccc2OC)c1	pPAFAH inh 32
CC(C)n1c(=S)[nH]c2scc(-c3cccs3)c2c1=O	pPAFAH inh 33
CCOc1ncccc1C(=O)OCC(=O)N1CCN(S(=O)(=O)c2ccc(Cl)cc2)CC1	none
CN(C)/C=C/c1onc(-c2c(Cl)cccc2Cl)c1C#N	none
CCOC(=O)/C=C/[C@H]1CCc2cccc(C)c2O1	none
Cc1ccc(C(=O)C(C)OC(=O)Cn2[nH]c(=O)c3ccccc3c2=O)cc1C (configuration not stated)	none
Cc1cc(=O)oc2c(CN3CCCCC3)c(O)c(Cl)cc12	none
O=c1c(Sc2ccccc2)c(C(F)(F)F)[nH]n1-c1ccccc1	PAFAH1B2 inh 29.5
O=C(NCCc1ccccc1)C1CCCN1C(=O)Nc1ccc(Cl)cc1 (configuration not stated)	none
O=C(CSCc1ccccc1)NNC(=S)Nc1cccc(Cl)c1Cl	pPAFAH inh 31.7
O=C(NNc1c2ccccc2nc2ccccc12)c1ccccc1O	pPAFAH inh 32
CCCNC(=O)COC(=O)c1ccc(-c2ccccc2)cc1	PAFAH2 inh 60, pPAFAH inh 25
CSc1nc2nc(C)c(CCC(=O)OCC(=O)Nc3ccc(F)cc3)c(C)n2n1	none (no result: pPAFAH inh)
O=C1c2cc(Br)ccc2OC2C=CC=CC12 (configuration not stated)	none
N=c1c(S(=O)(=O)c2ccc(Br)cc2)cc2c(=O)n3ccccc3nc2n1CCN1CCOCC1	PAFAH1B2 inh 41 (no result: pPAFAH inh, Apaf1 inhib)
CCCCn1c(NS(=O)(=O)c2ccc(C)cc2)c(S(=O)(=O)c2ccccc2)c2nc3ccccc3nc21	PAFAH1B2 inh 34.0, PAFAH2 inh 49.3, PAFAH1B3 FP inh 72.2 (no result: Apaf1 inhib)
Cc1nnc(-c2ccc(Oc3ccc(Br)cc3)c([N+](=O)[O-])c2)o1	none
O=[N+]([O-])c1cc2oc3c(c2c(C=NCc2ccncc2)c1O)CCCC3	PAFAH2 inh 37.3, PAFAH1B3 FP inh 26.4 (no result: pPAFAH inh, Apaf1 inhib)
COc1ccc(C(C)(C)C)cc1NC(=O)CCCN1C(=O)NC(C)(C)C1=O	none
Oc1ccccc1C=NNC(=S)Nc1ccc(F)cc1	none (no result: pPAFAH inh, Apaf1 inhib)
O=c1c2c3c(sc2nc2n1N=C(c1cccs1)CS2)CCCC3	none
CC(C)N(Cc1ccccc1)C(=O)CN1C(=O)NC2(CCCC2)C1=O	none
Cc1noc(C)c1C(=O)N(C)CC(=O)Nc1ccc(F)c(F)c1F	none
O=C(Cc1ccc(F)cc1)c1ccc(O)cc1O	PAFAH1B2 inh 24.5
O=C(CSc1n[nH]c(-c2ccc(S(=O)(=O)NC3CCCCC3)cc2)n1)N1CCCC1	pPAFAH inh 27.9
O=C(Nc1ccc(Cl)c(Cl)c1)Nc1nnc(CC2=CCCCC2)s1	none
CC1CC(C)CN(S(=O)(=O)c2ccc(C(=O)NNC(=O)c3ccccc3F)cc2)C1 (configuration not stated)	PAFAH1B2 inh 26.1
CCCCNc1c(-c2cccc(-c3ccc(OC)cc3)c2)nc2cc(C)ccn12	none
O=C(NCc1ccc(Cl)cc1)C1CCN(C(=O)c2ccc(Cl)cc2)CC1	none (no result: pPAFAH inh)
O=C(O/N=C1/CCCc2occc21)c1ccc(F)cc1	none
Cc1ccc(NC(=O)CN(C)C(=O)c2cc(-c3ccco3)nc3ccccc23)cc1	pPAFAH inh 32
Cc1ccccc1CCNC(=O)C1CC(O)CN1C(=O)Nc1ccccc1 (configuration not stated)	none
O=C(COc1ccc2ccc(=O)oc2c1)Nc1ccc(CCO)cc1	none
COc1ccccc1OCc1nnc(SCC(=O)Nc2nnc(C3CC3)s2)n1C	none
COc1ccc(CC(=O)Nc2nnc(CC(C)C)s2)cc1S(=O)(=O)N1CCOCC1	none (no result: pPAFAH inh)
CNC(=O)COC(=O)/C=C/c1cccs1	none

Bioassay records: PubChem BioAssay, several laboratories
